# Screening data: PubChem, several laboratories
# MC4R antag cAMP = human MC4R antagonism in cAMP assay; hit rate 0.48% among 360,000; P32245; AID 540295; inhibition, % at 6.5 µM; MC4R-expressing cells, MTII-stimulated cAMP, LANCE TR-FRET;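 active = inhibition above its plate's cutoff, the mean of tested wells on that plate plus 3 SD, cut at about 29% in these data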;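 also: 0% = Melanotan II alone and 100% = Melanotan II plus saturating MCL0020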
# Target sequence (P32245 whole entry, looked up): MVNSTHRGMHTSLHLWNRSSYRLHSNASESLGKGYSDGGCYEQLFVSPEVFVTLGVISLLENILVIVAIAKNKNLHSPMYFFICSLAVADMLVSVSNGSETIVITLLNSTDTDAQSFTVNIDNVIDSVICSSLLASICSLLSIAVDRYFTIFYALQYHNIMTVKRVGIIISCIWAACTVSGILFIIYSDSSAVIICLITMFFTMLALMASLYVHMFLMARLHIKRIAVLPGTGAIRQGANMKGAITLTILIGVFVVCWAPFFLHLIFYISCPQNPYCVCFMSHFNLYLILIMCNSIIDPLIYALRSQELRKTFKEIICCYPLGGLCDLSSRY
#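 Assay system: human MC4R-expressing U2OS cells; reagent: Melanotan II stimulation of cells; dosing: 6.5 µM single dose; timing: compound 30 min, challenge 1 h, detection 1 h; signal: TR-FRET cAMP assay; replicates: one well per compound, no replicates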
# H9c2 TAG inh = reduces triacylglycerol accumulation in H9c2 cells; Nile Red lipid (TAG) fluorescence; cells loaded with 200 µM oleic acid; inhibition, % at 12.5 µM; hit rate 0.66% among 230,000;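 active = pattern-corrected inhibition of lipid staining of at least 50% with the nuclear-stain viability signal not falling by more than 50%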;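 also: 0% = DMSO wells and 100% = triacsin C control wells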
# Efflux pump inh = antifungal efflux pump inhibition, Nile Red retention; S. cerevisiae Candida pump triplex; inhibition, % at 10 µM; hit rate 0.44% among 330,000; AID 485275;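 active = plate passing quality check with inhibition over a set limit, or well fluorescence over plate mean plus 4 SD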;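 also: Nile Red retained in pooled yeast measured as flow cytometry median fluorescence; 0% = buffer negative control and 100% = Enniatin B positive control; higher means more Nile Red kept so more efflux inhibition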
# MC4R ag barr = activates human MC4R beta-arrestin recruitment; P32245; U2OS MC4R beta-arrestin complementation, luminescence; percent of melanotan II response, DMSO zero; activation, % at 8.9 µM; hit rate 0.98% among 360,000; AID 540308;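 active = activation above a per-plate cutoff, the mean activation of sample wells on that plate plus 3 SD, cut at about 8% in these data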
# GalR3 antag = antagonists of human GalR3; AID 651719; hit rate 0.44% among 360,000; inhibition, % at 3 µM; HEK293 GalR3-CNG cAMP membrane potential fluorescence; galR3 body fused to GalR1 C-terminus;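 active = inhibition above the screen-wide average plus 3 SD, cut at about 13% in these data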;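 also: forskolin and galanin both at EC90 stimulate the cells; cAMP rise reported by CNG channel membrane potential dye signal; 0% = forskolin plus galanin with DMSO and 100% = forskolin alone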
# Target sequence (O60755 1-299 limits assumed): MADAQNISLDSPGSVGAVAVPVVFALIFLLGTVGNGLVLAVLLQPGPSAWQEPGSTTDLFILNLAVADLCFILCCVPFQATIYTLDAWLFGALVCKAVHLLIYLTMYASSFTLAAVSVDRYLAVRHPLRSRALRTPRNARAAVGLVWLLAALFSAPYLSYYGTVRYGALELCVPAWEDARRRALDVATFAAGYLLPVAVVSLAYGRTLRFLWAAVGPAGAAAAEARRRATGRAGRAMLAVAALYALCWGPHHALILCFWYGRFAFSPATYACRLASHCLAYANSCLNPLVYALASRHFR
# Calb FLC = C. albicans growth modulation with fluconazole; hit rate 0.57% among 300,000; C. albicans CaCi-2 + fluconazole, Alamar Blue growth, 48 h; AID 1979; growth inhibition, % (concentration not given with the values);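 active = growth inhibition above about 58% in most replicates, limit read from the data, passing the limit was not always enough; inconclusive = exactly half the replicates above a set limit; inactive = most replicates below a set limit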;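 also: all wells also contain fluconazole at 8 µg/ml as a sub-toxic cotreatment; 0% = median of DMSO wells and 100% = median of geldanamycin control wells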
# MC4R barr conf = human MC4R beta-arrestin agonism confirmation; hit rate 31% among 2,400; activation, % at 8.9 µM; AID 602192; U2OS MC4R beta-arrestin recruitment, luminescence; scaled DMSO 0%, Melanotan II 100%; shares compounds with MC4R ag barr;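 active = mean activation across replicates above the hit cutoff set in the earlier primary screen, cut at about 8% in these data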
# MOR DOR agonist = activates mu-delta opioid heterodimer, MC4R agonist counter-screen; activation, % at 9.2 µM; U2OS PathHunter beta-arrestin, beta-gal luminescence; percent of deltorphin B response, DMSO zero; shares compounds with MC4R ag barr; hit rate 5.8% among 2,400;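 active = mean activation across replicates exceeds the hit threshold derived in the earlier primary screen, cut at about 18% in these data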;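 also: 100% = deltorphin B at 0.9 µM final and 0% = DMSO alone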
# An asterisk follows results filed as active; ? = inconclusive; . = no result shown. Shown are actives, neighbours in structure and some others; about 2.9% of the full set was active somewhere.
SMILES,MC4R antag cAMP,H9c2 TAG inh,Efflux pump inh,MC4R ag barr,GalR3 antag,Calb FLC,MC4R barr conf,MOR DOR agonist
CC1(C)OC2COC(c3[nH]nc4c(=O)[nH]c(=O)[nH]c34)C2O1 (stereo not given),-5,2,.,-1,0,.,.,.
CCOc1cccc(C(=O)Nc2ccc(NC(=O)c3cc4ccccc4o3)c(OC)c2)c1,2,.,0,12*,-10,1,34*,30*
Cc1ccccc1N/C(SCc1cccc(Br)c1)=C(/C#N)C(N)=O,11,.,0,23*,-10,-4,2,9
CCCCn1c(=O)c(CCC(=O)OCC(=O)Nc2ccc(F)c(Cl)c2)nc2ccccc21,9,.,0,10*,-5,-12,6,4
Cc1ccc(C(=O)N(Nc2nc3ccccc3s2)C(=O)c2ccc(C)cc2)cc1,8,.,0,25*,-8,8,14*,6
CCCC(C)NNC(=O)c1cc2ccccc2[nH]1 (stereo not given),7,.,0,-2,-6,-20,.,.
O=C(NCc1csc(-c2cccs2)n1)Nc1cccc(Cl)c1,0,4,0,9.8*,4,-10,3,6
Cc1cccc(-c2n[nH]c(=S)n2-c2ccccc2)c1[N+](=O)[O-],7,.,0,-4,-6,4,.,.
NC(c1csc(NC(=O)Nc2ccccc2)n1)C1CCCCC1 (stereo not given),7,46,.,-2,-5,.,.,.
CC1CCCC(=NNc2ccc3ccccc3n2)C1 (stereo not given),-5,-8,.,-1,-1,.,.,.
O=C(OCc1cc(=O)n2c(n1)sc1ccccc12)c1ccc(O)cc1O,-3,14,0,17*,-4,0,1,5
Cc1cc(=O)n(Cc2ccccc2)c(O)c1C#N,2,11,0,-1,-8,9,.,.
CC1(C2CC2)NC(=O)N(CC(=O)Nc2ccc(OC(F)F)cc2)C1=O (stereo not given),2,4,.,0,-2,.,.,.
COc1cccc(OCC(=O)NN=C2c3ccccc3-c3ccccc32)c1,-4,.,0,65*,-6,-7,8,6
COc1ccc(N2CCN(CC(=O)Nc3c(C)cccc3C)CC2)cc1,5,-8,.,0,-4,.,.,.
CCc1nc2ccc(C(=O)NCCOc3ccc(OC)cc3)cn2c1N(C)CCCc1ccccc1,3,3,.,0,-7,.,.,.
O=C(Nc1ccc(C(=O)OC[C@@H]2CCCN3CCCC[C@H]23)cc1)c1cccc(Br)c1,6,.,0,12*,-1,4,8,8
O=C(Nc1nnc(CC(c2ccccc2)c2ccccc2)s1)c1ccco1,7,14,0,20*,-5,-9,2,2
CCCCC(CC)Cn1c(N)c(C#N)c2nc3ccccc3nc21 (stereo not given),-6,.,0,17*,-3,-17,19*,15
O=C(CCCCCn1c(=S)[nH]c2ccc(N3CCOCC3)cc2c1=O)NCc1cccc(Cl)c1,12,-14,0,9.8*,-4,-1,2,3
COc1ccc(CCNC(=O)c2c(O)c3c([nH]c2=O)CCCC3)cc1,16,-10,0,10*,1,-1,8.6*,5
Cc1cc(/C=N/n2cnnc2)c(C)n1-c1ccc(OCc2ccccc2F)cc1,-6,.,0,1,-13,-7,.,.
O=C(COc1ccc2ccc(=O)oc2c1)Nc1ccc(N2CCCCC2)cc1,5,-20,0,16*,-8,.,9.1*,9
COc1ccc(C(=O)CSc2nnc(-c3cc(C)cc(C)c3)o2)cc1,10,.,0,9.8*,-9,14,8,6
CCCCN1CC(=O)N2[C@@H]3c4cc(OC)ccc4OC[C@@H]3[C@H](C(=O)OCC)[C@]2(C)C1=O,9,2,.,1,-7,.,.,.
SMILES,MC4R antag cAMP,H9c2 TAG inh,Efflux pump inh,MC4R ag barr,GalR3 antag,Calb FLC,MC4R barr conf,MOR DOR agonist
Nc1cccc(-c2nc3cc(S(=O)(=O)c4ccc5oc(-c6cccc(N)c6)nc5c4)ccc3o2)c1,-2,.,0,14*,-3,-3,5,8
O=C(CSc1nc2ccc(Cl)cc2[nH]1)NC1CCCc2ccccc21 (stereo not given),14,-1,0,1,0,-9,.,.
O=C(OCc1ccccc1)N1CCC2CC1c1ccc(N3CCN(Cc4ccccc4)CC3)cc12 (stereo not given),.,.,.,.,-6,.,.,.
O=C(NC(c1ccc(Cl)cc1)c1cnccn1)C1CCN(CCCc2ccccc2)CC1 (stereo not given),3,8,.,2,.,.,.,.
COc1cccc2cc(-c3nnc(SCC(=O)Nc4cc(C(F)(F)F)ccc4Cl)n3N)oc12,0,15,0,21*,-4,0,1,6
CC(C)N1CC=C2C(C#N)=C(N)C(C#N)(C#N)C(c3ccccc3)C2C1 (stereo not given),4,-107,0,-1,-6,-3,.,.
Nc1cc(N)nc(SCC(=O)c2ccc3c(c2)NC(=O)CO3)n1,11,-5,0,-2,8,-1,.,.
O=C(COC(=O)/C=C/c1cccc(Cl)c1)NC(=O)NCc1ccccc1,1,7,0,11*,-6,.,3,5
COc1ccc(CCN2C(=O)C(Oc3ccccc3)C2c2ccc3c(c2)OCO3)cc1 (stereo not given),7,.,0,18*,1,1,0,3
CC(=O)Nc1cc(-c2ccc(N)nc2)cn2c(-c3cccc(C(F)(F)F)c3)cnc12,1,-8,.,19*,-2,.,9.8*,3
O=c1[nH]c(NC2CCCCC2)nnc1Cc1ccccc1,2,2,0,1,-4,-3,.,.
O=C(CCN1C(=O)/C(=C\c2ccccc2)SC1=S)NNC(=O)c1ccccc1O,-2,.,0,10*,-8,3,3,3
Cc1ccc(NC(=O)CSc2ccccc2NC(=O)c2ccccc2Cl)cc1Cl,8,.,0,0,-2,-16,.,.
NC(Cc1ccc(Cl)cc1)c1csc(Nc2ccc(-c3ccccc3)nn2)n1 (stereo not given),10,121,.,15*,-7,.,33*,13
CCN1CCN(CCNC(=O)c2ccc(/C=C3\Sc4ccccc4N(Cc4ccccc4F)C3=O)cc2)CC1,1,12,0,12*,7,44,17*,3
CC1(C(=O)NS(=O)(=O)c2ccc(F)cc2F)CCN1C(=O)c1ccc(C2CCCCC2)cc1 (stereo not given),10,-12,.,-1,-1,.,.,.
C/C(=N/NC(=O)CNC(=O)c1ccc2c(c1)OCO2)c1ccc2c(c1)CCCC2,4,.,0,12*,-3,2,1,4
C/C(=N\NC(=O)c1ccc(C(=O)N/N=C(\C)c2ccco2)o1)c1ccco1,8,9,2,1,2,-3,.,.
